# Sampled rows, rich in hits. Any-hit rate of the full collection: about 0.85%.
# OXTR potentiator – potentiates the human oxytocin receptor response | CHO-OTR cells, Fluo-8 calcium fluorescence, potentiator mode; 0% = oxytocin EC15, 100% = EC100 | AID 2445 | activation, % at 3 µM | P30559 | actives 0.061% (n = 320,000);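 active = activation above that plate's cutoff, the mean activation of tested compounds plus 3 SD, cut at about 6.6% in these data, passing the limit was not always enough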;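 also: 100% uses oxytocin at 75 nM as the full agonist control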
#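 Assay system: CHO cell line stably expressing human OTR | Also added: Oxytocin at about EC15, sub-maximal agonist stimulus | Times: Compound 6 min at room temperature before oxytocin, 100 s read | Measured by: Fluo-8 intracellular calcium fluorescence, ex 470-495, em 515-575 nm | Controls: EC15 oxytocin alone as 0%, 75 nM oxytocin as 100%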
# CRFBP-R2 agonist – agonists of human CRF-binding protein/CRF-R2 receptor complex; HEK293 CRF-R2/CRF-BP, calcium dye fluorescence (FLIPR); percent of saturating CRF peptide response; activation, % at 13.2 µM; actives 0.46% (n = 350,000); AID 588473;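 active = activation of at least 50%, plus an integration ratio under a set limit after plate pattern correction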;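 also: plate controls were neutral control wells without compound for no effect and CRF at EC100 for full effect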
# OXTR ag – human OXTR agonism; P30559; CHO-OTR cells, Fluo-8 calcium fluorescence; normalized: DMSO 0%, oxytocin 100%; activation, % at 3 µM; actives 0.32% (n = 320,000); AID 2435;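 active = activation above the mean of all tested compounds plus 3 SD, cutoff set per screening run, cut at about 20% in these data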;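 also: peak over basal fluorescence ratio from a 100 s FLIPR kinetic read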
# TRPN1 ag – agonists of zebrafish TRPN1 channel | HEK293 zebrafish TRPN1-YFP, Fluo-8 calcium fluorescence; 100% = response to 87 µM carbachol | activation, % at 3 µM | actives 0.18% (n = 220,000);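 active = activation above its plate's cutoff, the mean activation of test wells on that plate plus 3 SD, cut at about 19% in these data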;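 also: 0% = DMSO alone and 100% = 87 µM carbachol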
#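 Control set: carbachol 87 µM as high control, DMSO as low control; system: HEK293 stable line with zebrafish TRPN1-YFP; read-out: % activation versus carbachol response; detection: intracellular calcium fluorescence with Fluo-8; doses: single test compound dose, 3 µM nominal, 0.3% DMSO; schedule: dye 1 h 37 °C plus 30 min RT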
# TRPML3 agonist – activates the human TRPML3 channel. HEK293 TRPML3-YFP, Fluo-8 calcium fluorescence; 100% = the carbachol control signal. activation, % at 3 µM. actives 0.29% (n = 220,000);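 active = activation above its plate's cutoff, the mean activation of the plate's test wells plus 3 SD, cut at about 12% in these data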;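 also: 0% = DMSO only wells and 100% = carbachol wells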
#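 Material: HEK293 cells stably carrying human TRPML3-YFP; compound dosing: single dose, 3 µM final nominal compound, 0.3% DMSO final; incubation: 1-h 37 °C dye load, 5-s basal, 120-s post-compound reads; technique: Fluo-8 intracellular calcium fluorescence, excitation 470-495 nm, emission 515-575 nm; read-out basis: percent activation from peak-to-basal fluorescence ratio, scaled between DMSO and carbachol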
# V1aR counter – activates human V1a receptor in oxytocin agonist counter-screen | CHO-V1R cells, Fluo-8 calcium fluorescence, agonist mode; 0% DMSO, 100% 3 nM vasopressin | activation, % at 3 µM | actives 0.25% (n = 320,000);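 active = activation above the mean activation of all tested compounds plus 3 SD, per screening run, cut at about 20% in these data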;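 also: signal is peak over basal fluorescence ratio across a 100 second FLIPR read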
# Target sequence (P37288 whole entry, looked up): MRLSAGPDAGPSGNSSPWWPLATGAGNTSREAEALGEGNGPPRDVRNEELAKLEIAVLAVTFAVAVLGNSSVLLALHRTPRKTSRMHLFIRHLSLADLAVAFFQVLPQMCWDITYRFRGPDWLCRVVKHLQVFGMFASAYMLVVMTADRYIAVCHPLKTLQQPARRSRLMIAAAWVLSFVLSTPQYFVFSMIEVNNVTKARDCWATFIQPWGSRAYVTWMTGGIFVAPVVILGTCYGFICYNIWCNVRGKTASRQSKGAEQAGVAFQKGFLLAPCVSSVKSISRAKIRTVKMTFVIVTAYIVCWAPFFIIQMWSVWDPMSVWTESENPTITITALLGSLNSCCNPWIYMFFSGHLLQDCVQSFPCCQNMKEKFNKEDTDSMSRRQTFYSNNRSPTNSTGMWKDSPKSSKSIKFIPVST
# Starred values were filed as active, the others as inactive; / = not tested or not shown.
SMILES,OXTR potentiator,CRFBP-R2 agonist,OXTR ag,TRPN1 ag,TRPML3 agonist,V1aR counter
CCCCCn1c(=NC(=O)c2cccnc2)c(C#N)cc2c(=O)n3cccc(C)c3nc21,-3,63*,0,/,/,-1
CC(=O)Nc1ccc(Sc2ncccc2C(=O)Nc2ccc(F)cc2)cn1,-14,156*,79*,46*,35*,70*
Cc1nn(C)c(C)c1N1C(=O)c2cccc3c(N)ccc(c23)C1=O,-12,330*,108*,131*,93*,128*
O=C(CCN1CCCC1)c1cccs1,-2,0,1,1,0,0
O=C(O)c1cccc(CN2C(=O)c3ccccc3C2=O)c1,-13,0,0,/,/,0
O=C1CN(C(=O)CSc2nc3ccccc3n2CCc2ccccc2)c2ccccc2N1,-13,1,-2,-1,-1,1
CC1=Nc2ccccc2/C1=C/c1sc(=S)n(-c2cccc(C(=O)O)c2)c1O,/,47,/,20*,18*,/
O=C(c1ccc(CNc2c(NC3CCCCC3)c(=O)c2=O)cc1)N1CCc2ccccc21,/,-1,/,1,1,/
O=C(NC1CCCC1)c1sc(=S)n2c1[nH]c(=O)c1ccccc12,-16,87*,10,2,0,8
O=C1/C(=C\c2cc(Cl)c(O)c(Cl)c2)SC(=S)N1Cc1ccccc1,/,187*,/,/,/,/
O=C(NS(=O)(=O)Nc1ccc(Br)cn1)c1c[nH]c2ccccc12,5,0,0,/,/,1
O=C(NCc1ccccc1Cl)c1ccc(CS(=O)Cc2ccc(Cl)cc2)o1 (configuration not stated),-8,-1,2,/,/,5
CCCNC(=O)c1ccc(SC)cc1OC,-13,0,-2,-1,0,-2
CSc1ccc(C(=O)Nc2cc(S(=O)(=O)N3CCOCC3)ccc2N2CCOCC2)cc1[N+](=O)[O-],/,-1,/,/,/,/
CCN(CC)c1ccc(/C=c2/sc3nnc(-c4ccccc4C)n3c2=O)cc1,-9,133*,4,4,2,5
CCOC(=O)C1=C(O)c2ccccc2C(=O)/C1=C\c1ccc(C)cc1,-7,111*,2,2,1,4
COC(=O)c1sc(NC(=S)NC(=O)c2cccc(Br)c2)nc1C,-6,60*,0,/,/,0
O=C(c1cc(Br)c(Br)s1)N1CCc2ccccc2C1,-3,1,0,/,/,0
O=C(Nc1nnc(-c2ccc(Cl)cc2)o1)Nc1ccccc1Cl,-7,1,-2,0,1,0
Nc1ccc2nc(-c3ccccc3)cnc2c1,-4,66*,9,/,/,5
Cc1cc(C(=O)NNC(=O)c2ccc(Cl)cc2Cl)c(C)o1,-8,0,0,/,/,0
Cc1ccc(N=Nc2[nH]c3ccccc3c2O)cc1,-9,1,32*,0,1,22*
Cc1ccc(S(=O)(=O)N[C@H](C(=O)OCC(=O)N2N=C(c3ccc(Cl)cc3)CC2c2ccco2)C(C)C)cc1 (some centres not stated),-2,58*,0,0,0,1
CCOc1ccc(-c2c(C(=O)N/N=C(\C)c3cccs3)nnn2-c2nonc2N)cc1,-6,5,4,/,/,11
CN1CCC/C1=C/C=C1\SC(=S)NC1=O,-12,149*,46*,11,10,24*
Cc1onc(-c2ccccc2)c1C(=O)NC(=S)NNC(=O)c1ccc(O)cc1O,-2,0,-2,-2,0,-1
CCOc1ccc2nc(/N=C/c3nc(-c4ccc(Br)cc4)oc3O)sc2c1,-3,147*,0,0,0,1

# From PubChem BioAssay
